Neddyl block – inhibitors of human cullin neddylation; TR-FRET cullin neddylation, biochemical; AID 651699; inhibition, % at 25 µM; hit rate 0.58% among 360,000; in the data active = inhibition above about 36%
UBC13 polyUb – human UBC13 polyubiquitination inhibition | UBC13 polyubiquitin chain formation, TR-FRET | P61088 | hit rate 0.47% among 330,000 | inhibition, % at 20 µM; in the data active = inhibition above about 45%, passing the limit was not always enough
SR-BI DiI inh – inhibitors of mouse SR-BI mediated HDL lipid uptake; Q61009; AID 488896; inhibition, % at 12.5 µM; hit rate 0.96% among 320,000; ldlA[mSR-BI] CHO cells, DiI-HDL uptake fluorescence, 3 h;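 active = mean replicate inhibition of at least 70% and a set share of replicates each scoring 70 or more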;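 note: 0% = median of neutral control wells and 100% = median of positive control wells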
SR-BI uptake up – SR-BI HDL lipid transfer activation. CHO ldlA[mSR-BI] cells, DiI-HDL uptake fluorescence, 3 h; 100 = double the neutral-control signal. activation, % at 12.5 µM. hit rate 0.096% among 320,000;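 active = mean replicate activation of at least 60% and every replicate at or above 60%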;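 note: 0% = median plate neutral-control signal and 100% = twice that signal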
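Material – SR-BI-overexpressing, LDLR-lacking CHO cells · Medium – BSA-supplemented, HEPES-buffered Ham's F12, pH 7.4 · Doses – single concentration · Times – compound with DiI-HDL co-incubation, 3 h at 37 °C · Measured by – bottom-read fluorescence, 550/595 nm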
Neddyl inh conf – cullin neddylation inhibition, confirmation | shares compounds with Neddyl block | TR-FRET cullin neddylation biochemical assay | calls only at 25 µM | hit rate 13% among 1,800 | AID 652217; in the data active = inhibition above about 40%;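 note: neddylation substrate is the cullin 1 ring ligase complex with SKP2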
The depositor's hits bear a star; i = inactive; nt = no result shown; + = active, no number. Sampled rows, rich in hits. Any-hit rate of the full collection: about 1.9%.

SMILES	Neddyl block	UBC13 polyUb	SR-BI DiI inh	SR-BI uptake up	Neddyl inh conf
COc1ccc(S(=O)(=O)NC(=O)C2(C)CCN2C(=O)CC2CCCC2)cc1 (stereo not given)	4	nt	nt	nt	nt
CCCCNC(=O)[C@@H]1CSC2c3ccc(OC)c(OC)c3C(=O)N21 (stereo not given in full)	42*	4	-23	23	i
COC(=O)CCc1c(C)c(C(=O)c2cc(OC)c(OC)c(OC)c2)c2ccccn12	-59	-2	5	-5	nt
CCN(C(=O)[C@@H]1CCCN1C(=O)c1cccs1)c1nc2cc(Cl)ccc2s1	-11	17	78*	-78	nt
Cc1c(NC(=O)C(C)Oc2ccc(Br)cc2)c(=O)n(-c2ccccc2)n1C (stereo not given)	-2	13	-4	4	nt
CCOC(=O)c1c(C)[nH]c(C(=O)Nc2cc(OCC)c(N3CCOCC3)cc2OCC)c1C	45*	21	64	-64	i
Cc1ccc2c(c1)COc1c3ccc(C(=O)NCC4CC4)cc3nn1-2	47*	7	42	-42	+
O=C(OCC(=O)N1CCCCCC1)c1cc(S(=O)(=O)N2CCOCC2)ccc1F	0	nt	nt	nt	nt
CCn1c(=O)c(CCC(=O)NCC2CCCO2)c(C)c2c(C)nn(-c3ccccc3)c21 (stereo not given)	40*	-5	36	-36	i
CCOc1ccccc1C(=O)N[C@H](C(=O)OCC(=O)Nc1nnc(-c2ccccc2)o1)C(C)C	3	nt	28	-28	nt
Cc1ccc(S(=O)(=O)Nc2nc3ccccc3nc2NCC2CCCO2)cc1 (stereo not given)	40*	-6	nt	nt	i
O=C(NCc1ccco1)C1CCN(S(=O)(=O)c2ccccc2C(F)(F)F)CC1	-6	20	10	nt	nt
COc1ccccc1OCc1ccc(C(=O)Nc2ccccc2)cc1	-19	-5	39	-39	nt
CC(=O)C1=CCC(c2cccc(Cl)c2)N(S(=O)(=O)c2ccc(C)cc2)C1 (stereo not given)	1	nt	nt	nt	nt
CCC(C)Oc1cc(-c2ccnc(Nc3cccc(Cl)c3)n2)ccn1 (stereo not given)	-14	7	26	-26	nt
Cc1ccc(C(=O)N2CCN(c3ccc4c(c3)C3CC4CCN3C(=O)OCc3ccccc3)CC2)cc1 (stereo not given)	-10	nt	nt	nt	nt
COc1ccc(OC)c(NC=C2C(=O)OC3(CCCCC3)OC2=O)c1	52*	-8	31	-31	i
CC(CCc1ccccc1)NC(=O)COC(=O)c1cccc(N(C)C)c1 (stereo not given)	46*	1	4	-4	i
COc1ccccc1N(C)S(=O)(=O)c1ccc(Cl)c(C(=O)NNC(=O)c2ccccc2O)c1	18	-9	81*	-81	nt
COc1cc(C(=O)Oc2ccccc2/C=N/NC(=O)c2ccc(Cl)cc2)cc(OC)c1OC	3	-7	117*	-117	nt
CCOC(=O)C1(C)CCN1C(=O)c1ccc(N(C)C)cc1 (stereo not given)	-7	nt	nt	nt	nt
Cc1cc(C)c(NC(=O)CSc2nc3ccc(NC(=O)CSc4nnnn4Cc4ccccc4)cc3s2)c(C)c1	-53	-10	45	-45	nt
CSc1ncc(C(=O)O)c(C)n1	-9	-2	-18	18	nt
Cc1cccc(S(=O)(=O)NC(=O)C2(C)CCN2C(=O)Cc2ccc(Cl)cc2Cl)c1 (stereo not given)	1	nt	nt	nt	nt
c1ccc(-c2nc3cc4ccccc4cc3[nH]2)nc1	44*	-17	2	-2	nt
SMILES	Neddyl block	UBC13 polyUb	SR-BI DiI inh	SR-BI uptake up	Neddyl inh conf
CCOC(=O)N1CCN(C(=O)COC(=O)c2ccc(Cl)nc2)CC1	-7	-8	-9	9	nt
CCC(=NNC(=O)c1ccc2c(c1)nc(C)n2CC)c1cc(F)ccc1O	38	-3	114*	-114	nt
CCOc1ccc(C(=O)NCC(=O)Nc2ccc3c(c2)OCO3)cc1OCC	-2	-9	7	-7	nt
CC(=O)NC(Cc1cccc(C)c1)C(=O)NC1CCN(S(=O)(=O)c2ccccc2)CC1 (stereo not given)	0	6	-17	17	nt
COc1ccc(CN2C(=O)c3cccc4cccc(c34)C2c2nc3ccccc3[nH]2)cc1 (stereo not given)	5	nt	nt	nt	nt
CCOc1ccc2[nH]c(=O)c(CN(CCO)Cc3nnnn3CCc3ccccc3)cc2c1	46*	6	-37	37	i
Cc1ccc(S(=O)(=O)N2CCCCC2)cc1C(=O)NCc1ccc(S(N)(=O)=O)cc1	7	-11	-10	10	nt
Cc1nc(NC(=O)c2ccccc2)sc1-c1csc(Nc2cccc(F)c2)n1	nt	-47	nt	nt	nt
COc1ccc(Nc2nc(-c3ccccc3)nc3ccccc23)cc1	nt	18	50	-50	nt
COc1ccc(/C=C\c2cc(OC)c(OC)cc2CC[N+](C)(C)C)cc1OC	43*	-2	-9	9	i
Cc1cc(C)nc(-n2nc(C)c3c(C(=O)O)cc(-c4cccc(Br)c4)nc32)n1	40*	14	nt	nt	i

High-throughput results from PubChem.
